In ChEMBL document CHEMBL1148955, “Chemical constituents from the Colombian medicinal plant Maytenus laevis” (2004):
Calls of active or inactive are those of the source. The rule behind the calls is not given here.

Key:
PBMC [1] = assay: Induction of IL10 production in human PBMC at 10 ug/ml after 48 hrs by ELISA; assay type: functional, cell-based
Outline: (§1)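 PBMCs were isolated from heparinized venous blood by Ficoll-Hypaque density gradient centrifugation. Cells were cultured at 1 × 10^6/mL in RPMI 1640 with 10% fetal calf serum, with or without compound at 1 or 10 µg/mL, for 48 h at 37 °C. Cytokines in the culture supernatants were measured by commercial ELISA kits.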

PBMC [2] = assay: Induction of TNFalpha production in human PBMC at 10 ug/ml after 48 hrs by ELISA; assay type: functional; outline: as §1
PBMC [3] = assay: Induction of IL10 production in human PBMC at 1 ug/ml after 48 hrs by ELISA; assay type: functional, cell-based; outline: as §1
PBMC [4] = assay: Induction of IL12 production in human PBMC at 10 ug/ml after 48 hrs by ELISA; assay type: functional; outline: as §1
PBMC [5] = assay: Induction of IL6 production in human PBMC at 1 ug/ml after 48 hrs by ELISA; assay type: functional; outline: as §1
PBMC [6] = assay: Induction of IFN-gamma production in human PBMC at 10 ug/ml after 48 hrs by ELISA; assay type: functional, cell-based; outline: as §1
PBMC [7] = assay: Induction of IL6 production in human PBMC at 10 ug/ml after 48 hrs by ELISA; assay type: functional; outline: as §1
PBMC [8] = assay: Induction of IL4 production in human PBMC at 1 ug/ml after 48 hrs by ELISA; assay type: functional, cell-based; outline: as §1
PBMC [9] = assay: Induction of IL4 production in human PBMC at 10 ug/ml after 48 hrs by ELISA; assay type: functional, cell-based; outline: as §1
PBMC [10] = assay: Induction of TNFalpha production in human PBMC at 1 ug/ml after 48 hrs by ELISA; assay type: functional; outline: as §1
PBMC [11] = assay: Induction of IFN-gamma production in human PBMC at 1 ug/ml after 48 hrs by ELISA; assay type: functional, cell-based; outline: as §1
PBMC [12] = assay: Induction of IL12 production in human PBMC at 1 ug/ml after 48 hrs by ELISA; assay type: functional; outline: as §1

| Compound | Activity (PBMC [1]) | Activity (PBMC [2]) | Activity (PBMC [3]) | Activity (PBMC [4]) | Activity (PBMC [5]) | Activity (PBMC [6]) | Activity (PBMC [7]) | Activity (PBMC [8]) | Activity (PBMC [9]) | Activity (PBMC [10]) | Activity (PBMC [11]) | Activity (PBMC [12]) |
| --- | --- | --- | --- | --- | --- | --- | --- | --- | --- | --- | --- | --- |
| COc1c(O)cc([C@H]2Oc3cc(O)cc(O)c3C[C@H]2O)cc1O | inactive | <7.8 pg/mL | inactive | <7.8 pg/mL | <7.8 pg/mL | inactive | 662.9 pg/mL | inactive | inactive | <7.8 pg/mL | inactive | <7.8 pg/mL |
| COc1ccc([C@H]2Oc3cc(O)cc(O)c3C[C@H]2O)cc1OC | inactive | <7.8 pg/mL | inactive | <7.8 pg/mL | 473.4 pg/mL | inactive | 198.6 pg/mL | inactive | inactive | <7.8 pg/mL | inactive | <7.8 pg/mL |
| COc1ccc(C(=O)O[C@@H]2C[C@](C)(O)[C@H]3[C@H](O[C@@H]4O[C@H](CO)[C@@H](O)[C@H](O)[C@H]4O)OC=C[C@H]32)cc1OC | inactive | <7.8 pg/mL | inactive | <7.8 pg/mL | 849.5 pg/mL | inactive | 38.1 pg/mL | inactive | inactive | 12.6 pg/mL | inactive | 27.2 pg/mL |
| COc1cc(C(=O)O[C@@H]2C[C@](C)(O)[C@H]3[C@H](O[C@@H]4O[C@H](CO)[C@@H](O)[C@H](O)[C@H]4O)OC=C[C@H]32)ccc1O | inactive | <7.8 pg/mL | inactive | <7.8 pg/mL | <7.8 pg/mL | inactive | <7.8 pg/mL | inactive | inactive | <7.8 pg/mL | inactive | <7.8 pg/mL |
| CC1(C)[C@@H](O)CC[C@]2(C)[C@H]3CC=C4[C@@H]5C[C@@]6(C)C[C@H](OC6=O)[C@]5(C)CC[C@@]4(C)[C@]3(C)CC[C@@H]12 [3-EPIABRUSLACTONE A] | inactive | <7.8 pg/mL | inactive | <7.8 pg/mL | <7.8 pg/mL | inactive | 308.4 pg/mL | inactive | inactive | <7.8 pg/mL | inactive | <7.8 pg/mL |
| CC1(C)[C@H](O)CC[C@]2(C)[C@H]3CC=C4[C@@H]5C[C@@]6(C)C[C@H](OC6=O)[C@]5(C)CC[C@@]4(C)[C@]3(C)CC[C@@H]12 [ABRUSLACTONE A] | inactive | 22.7 pg/mL | inactive | 28.3 pg/mL | 22.5 pg/mL | inactive | 777.2 pg/mL | inactive | inactive | <7.8 pg/mL | inactive | <7.8 pg/mL |
| C[C@H]1C(=O)CC[C@@H]2[C@]1(C)CC[C@H]1[C@@]2(C)CC[C@@]2(C)[C@@H]3CC(C)(C)CC[C@]3(CO)CC[C@]12C [CANOPHYLLOL] | inactive | 322.9 pg/mL | inactive | 104.3 pg/mL | 2579.3 pg/mL | inactive | 2579.2 pg/mL | inactive | inactive | 132.5 pg/mL | inactive | 47.3 pg/mL |
| CC(=O)OC[C@]12[C@H](OC(=O)c3ccccc3)[C@H](OC(C)=O)[C@@H]3[C@@H](OC(C)=O)[C@@]14O[C@@]3(C)COC(=O)c1cccnc1C(C)C(C)C(=O)O[C@@H]([C@H](OC(C)=O)[C@@H]2OC(=O)c1ccccc1)[C@]4(C)O (some centres not stated) [EBENIFOLINE E III] | inactive | <7.8 pg/mL | inactive | <7.8 pg/mL | <7.8 pg/mL | inactive | <7.8 pg/mL | inactive | inactive | <7.8 pg/mL | inactive | <7.8 pg/mL |
| CC1(C)[C@@H](O)CC[C@]2(C)[C@H]3CC=C4[C@H]5C[C@](C)(C(=O)O)CC[C@]5(C)CC[C@@]4(C)[C@]3(C)CC[C@@H]12 [EPIKATONIC ACID] | inactive | <7.8 pg/mL | inactive | <7.8 pg/mL | 16.2 pg/mL | inactive | 22.9 pg/mL | inactive | inactive | <7.8 pg/mL | inactive | <7.8 pg/mL |
| C[C@@H]1O[C@@H](O[C@@H]2[C@@H](O)[C@H](OCCc3ccc(O)c(O)c3)O[C@H](COC(=O)/C=C/c3ccc(O)c(O)c3)[C@H]2O)[C@H](O)[C@H](O)[C@H]1O [ISOACTEOSIDE] | inactive | <7.8 pg/mL | inactive | <7.8 pg/mL | 101.5 pg/mL | inactive | 175.5 pg/mL | inactive | inactive | <7.8 pg/mL | inactive | <7.8 pg/mL |
| CC(C)c1cc2c(cc1O)[C@@]1(C)CCC[C@](C)(C(=O)O)[C@@H]1CC2 [LAMBERTIC ACID] | inactive | <7.8 pg/mL | inactive | <7.8 pg/mL | 59.8 pg/mL | inactive | 1454.4 pg/mL | inactive | inactive | <7.8 pg/mL | inactive | <7.8 pg/mL |
| CC(=O)OC[C@]12[C@H](OC(C)=O)[C@H](OC(C)=O)[C@@H]3[C@@H](OC(C)=O)[C@@]14O[C@@]3(C)COC(=O)c1cccnc1C(C)C(C)C(=O)O[C@@H]([C@H](OC(C)=O)[C@@H]2OC(=O)c1ccccc1)[C@]4(C)O (some centres not stated) [MAYTEINE] | inactive | 24.6 pg/mL | inactive | 14.7 pg/mL | 1245.2 pg/mL | inactive | 1576.2 pg/mL | inactive | inactive | 22 pg/mL | inactive | 14.3 pg/mL |
| COc1c(O)cc(-c2oc3cc(O)cc(O)c3c(=O)c2O)cc1O [MEARNSETIN] | inactive | <7.8 pg/mL | inactive | <7.8 pg/mL | 783.6 pg/mL | inactive | 203.4 pg/mL | inactive | inactive | 31.3 pg/mL | inactive | 14.3 pg/mL |
| COc1c(O)cc([C@H]2Oc3c(c(O)cc(O)c3[C@H]3c4c(O)cc(O)cc4O[C@H](c4ccc(O)cc4)[C@@H]3O)C[C@H]2O)cc1O [OURATEAPROANTHOCYANIDIN A] | inactive | <7.8 pg/mL | inactive | <7.8 pg/mL | 28.1 pg/mL | inactive | 174.4 pg/mL | inactive | inactive | <7.8 pg/mL | inactive | <7.8 pg/mL |
| C[C@@H]1[C@@]23CC[C@H]4[C@@](C)(CC[C@@]5(C)[C@@H]6C[C@](C)(C(=O)O)CC[C@]6(C)CC[C@]45C)[C@@H]2CC[C@@]1(O)OC3 [SALASPERMIC ACID] | inactive | <7.8 pg/mL | inactive | <7.8 pg/mL | 857.3 pg/mL | inactive | 109.6 pg/mL | inactive | inactive | 54.5 pg/mL | inactive | 21.6 pg/mL |
| C[C@@H]1[C@H]2C3=CC[C@@H]4[C@@]5(C)CC[C@@H](O)C(C)(C)[C@@H]5CC[C@@]4(C)[C@]3(C)CC[C@@]2(C)[C@@H](O)C[C@H]1C(=O)O [TRIPTOCALLIC ACID A] | inactive | <7.8 pg/mL | inactive | <7.8 pg/mL | 705.7 pg/mL | inactive | 10.6 pg/mL | inactive | inactive | <7.8 pg/mL | inactive | <7.8 pg/mL |
